The values below come from the RNAGym collection of RNA variant scans (doi:10.1038/s41586-018-0170-7).

The labels stand for the following.
B1: tRNA (parent)
chain: GUUCCGUUGGCGUAAUGGUAACGCGUCUCCCUCCUAAGGAGAAGACUGCGGGUUCGAGUCCCGUACGGAACG

The variants in this data set derive from B1. The experiment in a line: yeast fitness, log relative to wild type (ln ratio); higher = fitter; tRNA-Arg(CCU), competitive growth, 37 C, 1 M NaCl. The procedure, abridged:
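BY4742 cells without the chromosomal tRNA-Arg(CCU) gene carried a combinatorial variant library on a HIS3 centromeric plasmid, from two independent transformations. After 4 generations in SC-HIS at 30 °C, pools spent ~6.5 generations (~26.5 h) in SC-HIS 1M NaCl at 37 °C, giving three outputs per input, and 125 bp paired-end Illumina reads counted the variants. Fitness is the natural log of each genotype's generations over the wild type's, with generations taken as OD-scaled log2 output/input frequency weighted by inverse variance across replicates.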
In the case of G6U C27U A43C C46U C66A C71U, the “yeast fitness (ln)” value is -0.299.
For G6U A43C C66U A69G A70U C71U the value was -0.393; for G6U A43C C46U C66A C71U, -0.0527.
For G6U C27U A69G A70G the value was -0.33; for G6U C27U A69G A70U, -0.214; for G6A C46U C66A A70G C71U, -0.169.
For G6U A43C C46U A69G A70U C71U the value was -0.438.
Take G6U A43C C46U A70U C71U: the “yeast fitness (ln)” value was -0.225.
Consider G6A C27U C66A, for which the “yeast fitness (ln)” value is -0.192.
For G6A C27U C66U the value was -0.0352; for G6U A43C C66A A69G, -0.0712.
For G6U C27U C46U A69G the value was -0.15; for G6A C46U C66A A69G A70G, -0.148; for G6A C46U C66A A69G A70U, -0.178.
For G6U A43C A70U C71U the value was -0.287.
Take G6A C66U A69G A70G C71U: the “yeast fitness (ln)” value was -0.41.
For G6U C46U A69G C71U the value was -0.194; for G6U C27U A43C C66A A69G C71U, -0.333.
For G6U C27U C66U the value was -0.321; for G6U C27U C66A, -0.0293.
With G6A C27U C46U C66U, the “yeast fitness (ln)” value is -0.0122.
For G6U C27U C46U C66U A70G C71U the value was -0.245; for G6U A43C C46U C66U A69G A70G C71U, -0.325; for G6U A43C C46U C66A A70G C71U, -0.227.
For G6A C46U C66A the value was -0.0719; for G6A C46U C66U, 0.00319.
For G6U C46U A69G A70G the value was -0.158; for G6U C46U A69G A70U, -0.204; for G6U A43C C46U A70U, -0.173.
In the case of G6U A43C C46U A70G, the “yeast fitness (ln)” value is -0.164.
For G6U C27U C46U A69G A70U C71U the value was -0.457.
For G6U C27U C66A A70G the value was -0.0711; for G6U C27U C66A A70U, -0.17; for G6A C27U C46U C66U A70U C71U, -0.237.
For G6U C46U A70U the value was -0.161; for G6U C46U A70G, -0.284.
Turning to G6U C27U A69G C71U, the “yeast fitness (ln)” value was -0.342.
For G6U A43C C46U C66U A69G the value was -0.261; for G6A C46U, -0.0181; for G6A C27U C66U A70U, -0.188.
For G6A C27U C66U A70G the value was -0.0946; for G6U C27U C46U C66A A69G, -0.0559.
For G6U C27U C46U C66U A70U C71U the value was -0.336; for G6U A43C C66A A70G, -0.0733; for G6U A43C C66A A70U, -0.307.
As for G6U C27U C66A C71U, the “yeast fitness (ln)” value is -0.109.
For G6U C27U A43C C66A A69G A70U C71U the value was -0.389; for G6U C27U A43C C66U C71U, -0.34.
On to G6A C27U C46U C66A C71U, for which the “yeast fitness (ln)” value was -0.148.
For G6U C46U A69G A70U C71U the value was -0.301.
For G6U C27U A43C A70G the value was -0.282; for G6U C27U A43C A70U, -0.309.
For G6U C46U A70U C71U the value was -0.189; for G6U A43C C66A A69G A70G C71U, -0.299; for G6A C27U C66A C71U, -0.168.
In the case of G6A C27U C66A A70G C71U, the “yeast fitness (ln)” value is -0.364.
Take G6A C27U C66U A69G A70U C71U: the “yeast fitness (ln)” value is -0.462.
For the variant G6U C27U A43C C66A A69G, the “yeast fitness (ln)” value is -0.264.
With G6U A43C C46U A69G, the “yeast fitness (ln)” value was -0.176.
For G6U C27U C46U C71U the value was -0.205; for G6A C27U C66U A69G A70G C71U, -0.256.
For G6U A43C C46U C66A A69G A70U C71U the value was -0.314; for G6U C27U A43C C46U C66U C71U, -0.355; for G6U C27U A43C C66U A70U C71U, -0.372.
Take G6A C66A: the “yeast fitness (ln)” value is -0.163.
For G6A C66U the value was -0.0046; for G6U C27U A43C C66U A69G A70U, -0.349.
In the case of G6U C27U A43C C66U A69G A70G, the “yeast fitness (ln)” value was -0.528.
For G6U C27U C66U A69G A70G C71U the value was -0.355; for G6U A43C C66U, -0.23; for G6U A43C C66A, -0.0198.
For G6A C46U C71U the value was -0.359; for G6U C27U C46U C66U A69G A70U, -0.308.
Take G6U C27U C46U C66U A69G A70G: the “yeast fitness (ln)” value was -0.318.
For G6U A43C C66A A70U C71U the value was -0.29; for G6U C27U A43C A69G A70U C71U, -0.462.
For G6U C27U A43C C71U the value was -0.281; for G6U A69G, -0.234.
For G6U A43C C66A A69G C71U the value was -0.368; for G6U C27U C46U C66A A70U C71U, -0.213.
Turning to G6U C27U A43C C46U C66U A70G C71U, the “yeast fitness (ln)” value was -0.378.
For G6U C27U A43C C46U C66U A69G A70G C71U the value was -0.444; for G6U C27U A43C C66U A69G C71U, -0.395.
For G6A C27U C46U C66U C71U the value was -0.0799; for G6U C27U C46U C66A A70G, -0.04.
For G6U C27U C46U C66A A70U the value was -0.084; for G6U A43C C66A A70G C71U, -0.177.
For the variant G6U C27U A43C C66U A69G A70G C71U, the “yeast fitness (ln)” value is -0.473.
For G6A C66A A70G the value was -0.0871.
For G6A C66A A70U the value was -0.158.
For G6U A43C A69G the value was -0.328; for G6U A43C C46U C66U A69G A70U C71U, -0.42.
In the case of G6U A43C C46U C66A A70U C71U, the “yeast fitness (ln)” value is -0.214.
For G6U C27U A43C C66A A70G C71U the value was -0.217.
For G6U C27U C46U C66A A69G A70G the value was -0.243; for G6U C27U C46U C66A A69G A70U, -0.196.
For G6A C27U C66U A69G A70U the value was -0.214; for G6A C27U C66U A69G A70G, -0.368.
G6A C46U C66U A69G A70G C71U: the “yeast fitness (ln)” value is -0.581.
For G6U C27U A43C C66U A70G C71U the value was -0.352; for G6U C27U C46U C66A A70G C71U, -0.434; for G6U A43C C66U A69G A70G C71U, -0.442.
For G6U C27U A43C C46U A69G A70U the value was -0.245.
For G6U C27U A43C C46U A69G A70G the value was -0.339; for G6A C71U, -0.23.
Regarding G6U C27U C46U A70U, the “yeast fitness (ln)” value was -0.167.
With G6U C27U C46U A70G, the “yeast fitness (ln)” value is -0.15.
For G6U A43C C66A A69G A70U C71U the value was -0.39.
For G6A C46U C66U C71U the value was -0.0146; for G6U C27U C46U, -0.174.
For G6U A43C C46U C66U A70U C71U the value was -0.359; for G6A C27U C66U A69G, -0.0541; for G6U C27U C46U C66A, -0.00348.
Take G6U C27U C46U C66U: the “yeast fitness (ln)” value was -0.209.
For G6U C27U A43C C46U C66A A70G C71U the value was -0.211.
With G6U A43C C46U C66U A70G, the “yeast fitness (ln)” value was -0.205.
Take G6U A43C C46U C66U A70U: the “yeast fitness (ln)” value is -0.234.
For G6U C46U C66A A69G the value was -0.0364; for G6A C46U C66U A69G A70U C71U, -0.35; for G6U C46U C66A A69G C71U, -0.0515.
For G6U C27U C46U A70U C71U the value was -0.214; for G6U A43C C71U, -0.253; for G6U A70U, -0.0758.
For G6U A70G the value was -0.221.
For G6U C27U A43C C66U A70U, the “yeast fitness (ln)” value was -0.259.
With G6U C27U A43C C66U A70G, the “yeast fitness (ln)” value was -0.407.
In the case of G6U A43C A69G A70G C71U, the “yeast fitness (ln)” value is -0.327.
For G6A C66A C71U the value was -0.0747.
For G6U C27U A43C C46U C66U the value was -0.271; for G6U C27U A43C C46U C66A, -0.0176; for G6U C46U A69G A70G C71U, -0.253.
For the variant G6U A43C A69G C71U, the “yeast fitness (ln)” value was -0.389.
For G6U A43C C46U C66U A69G C71U the value was -0.321.
For G6U C27U C66A A70U C71U the value was -0.29; for G6U A43C C46U C66A A69G A70G C71U, -0.167; for G6U C27U A43C C46U A69G C71U, -0.339.
For G6U C27U C66U A69G A70U C71U the value was -0.416; for G6A C66U A70U C71U, -0.462; for G6U C27U C46U C66U C71U, -0.359.
Turning to G6A C27U C66A A70U C71U, the “yeast fitness (ln)” value was -0.246.
For G6U A43C C66U A70U C71U the value was -0.481; for G6U C27U C46U A69G A70G, -0.192.
On to G6U C27U C46U A69G A70U, for which the “yeast fitness (ln)” value was -0.292.
For G6A C46U C66A A70G the value was -0.117; for G6A C46U C66A A70U, -0.0387.
For G6U A43C C46U A70G C71U the value was -0.256; for G6U C27U C46U A69G C71U, -0.314.
For G6U C27U C66U A70G C71U the value was -0.37; for G6U C27U C46U C66U A69G A70G C71U, -0.321; for G6U C27U C46U C66U A69G A70U C71U, -0.51.
For the variant G6A C46U C66U A70G C71U, the “yeast fitness (ln)” value was -0.229.
As for G6U C27U C66U A70G, the “yeast fitness (ln)” value was -0.288.
For G6U C27U C66U A70U the value was -0.261.
As for G6U A43C C46U A69G A70G C71U, the “yeast fitness (ln)” value is -0.308.
For G6U A43C A70G the value was -0.296; for G6U A43C A70U, -0.164.
For G6A C27U C46U C66U A69G the value was -0.0373; for G6U C27U A70U, -0.208; for G6U C27U A70G, -0.302.
For G6A C46U A70U the value was -0.237; for G6A C46U A70G, -0.226; for G6A C46U C66U A70G, -0.0166.
For G6A C46U C66U A70U, the “yeast fitness (ln)” value was -0.00103.
On to G6U C27U A43C C46U C66U A70U, for which the “yeast fitness (ln)” value is -0.322.
For G6U C27U A43C C46U C66U A70G the value was -0.255.
For G6U C27U C66A A69G A70U the value was -0.213.
For G6U C27U C66A A69G A70G the value was -0.35.
